Published values pooled from the literature.
Lines come from different studies, so protocols differ.
Target: Ephrin type-B receptor 1 (EPHB1, Homo sapiens, UniProt P54762)
Residues used in one study (P54762 18-984): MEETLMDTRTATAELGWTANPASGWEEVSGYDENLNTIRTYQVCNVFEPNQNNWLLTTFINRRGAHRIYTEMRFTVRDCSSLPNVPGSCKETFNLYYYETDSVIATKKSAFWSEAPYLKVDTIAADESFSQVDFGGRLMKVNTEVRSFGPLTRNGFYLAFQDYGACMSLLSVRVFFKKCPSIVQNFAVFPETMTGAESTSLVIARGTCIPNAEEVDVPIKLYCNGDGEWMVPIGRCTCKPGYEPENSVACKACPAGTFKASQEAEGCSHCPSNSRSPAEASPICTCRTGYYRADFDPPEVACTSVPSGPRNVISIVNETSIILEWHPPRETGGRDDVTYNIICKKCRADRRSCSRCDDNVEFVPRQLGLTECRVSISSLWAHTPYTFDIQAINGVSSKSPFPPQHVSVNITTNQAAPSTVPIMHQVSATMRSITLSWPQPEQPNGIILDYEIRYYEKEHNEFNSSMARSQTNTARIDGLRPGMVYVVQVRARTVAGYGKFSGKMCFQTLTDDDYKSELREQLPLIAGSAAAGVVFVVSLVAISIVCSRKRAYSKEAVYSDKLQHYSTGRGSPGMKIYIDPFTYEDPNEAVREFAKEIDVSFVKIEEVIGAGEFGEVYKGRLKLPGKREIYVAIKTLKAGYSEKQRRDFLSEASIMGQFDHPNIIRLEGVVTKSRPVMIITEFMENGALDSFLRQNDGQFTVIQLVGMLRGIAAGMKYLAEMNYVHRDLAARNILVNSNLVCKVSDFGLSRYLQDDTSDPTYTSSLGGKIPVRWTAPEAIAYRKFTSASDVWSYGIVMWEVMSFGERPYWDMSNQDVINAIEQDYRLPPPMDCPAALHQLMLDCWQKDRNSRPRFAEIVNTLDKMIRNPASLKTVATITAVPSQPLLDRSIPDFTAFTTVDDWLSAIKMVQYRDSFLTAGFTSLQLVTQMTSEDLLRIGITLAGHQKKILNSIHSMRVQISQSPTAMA

Structure (SMILES) | assay | conditions | measurement | result
CC(C)(C)c1cc(C=C(C#N)C#N)cc(Br)c1O | enzyme activity, inhibitor | 0.5 µM | remaining activity | 114%
N#CC1(c2ccccn2)CCN(Cc2cc(C(=O)O)c(=O)n3ccccc23)CC1 | cell-free assay, competition with immobilised ligand | 1 µM | remaining binding | 100%
Cc1nn(C)cc1-c1nc2c(N3CCN(Cc4ccc(Cl)cc4)CC3)c(Cl)cnc2[nH]1 | binding, competition with immobilised ligand | 1 µM | remaining binding | 100%
Cn1cc(-c2cc(F)cc(N3CCn4c(cc5c4CCCC5)C3=O)c2CO)cc(Nc2ccc(N3CCN(C4COC4)CC3)cn2)c1=O | enzyme activity, inhibitor | 0.1 µM | inhibition | 6%
Cn1cncc1[C@](O)(COc1ccc(C#N)cc1-c1ccc(OC(F)(F)F)cc1)c1ccc(C#N)cc1 | cell-free assay, competition with immobilised ligand | 1 µM | remaining binding | 98%
Cn1cc(-c2cccc(N3CCc4c(sc5c4CC(C)(C)C5)C3=O)c2CO)cc(Nc2ccncn2)c1=O | enzyme activity, inhibitor | 1 µM | inhibition | 4%
COc1ncccc1-c1cnn2ccc(N3CCN(C(=O)OC(C)C)CC3)nc12 | binding, competition with immobilised ligand | 1 µM | remaining binding | 100%
C#Cc1n[nH]c2c(-c3cn(C(C)c4ccccn4)c(=O)[nH]c3=O)cc(F)cc12 (stereo not drawn) | enzyme activity, inhibitor | 1 µM | inhibition | 4.9%
Nc1ncc(-c2nc(N3CCOCC3)nc(N3CCOCC3)n2)c(C(F)F)n1 | cell-free assay, competition with immobilised ligand | 10 µM | remaining binding | 98%
O=c1[nH]c2ccccc2n1C1CCN(Cc2ccc(-c3[nH]c4cc5ncnc5cc4nc3-c3ccccc3)cc2)CC1 | cell-free assay | 0.5 µM | remaining signal | 104%
C#Cc1n[nH]c2c(-c3cn([C@@H](C)c4ccccc4)c(=O)[nH]c3=O)cc(F)cc12 | enzyme activity, inhibitor | 0.1 µM | inhibition | 1.9%
COc1cc(Nc2ncc(F)c(Nc3ccc4c(n3)NC(=O)C(C)(C)O4)n2)cc(OC)c1OC | binding, competition with immobilised ligand | 10 µM | inhibition | 96%
